pIC50: −log10 of the molar value. The source made the active and inactive calls. No cut-off for these calls is given here.
Key:
[1] = target: Vascular endothelial growth factor receptor 2 (Homo sapiens) (UniProt P35968); assay: Inhibition of human VEGFR2 at 30 uM
Summary of the method: (§1)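 48-kinase profiling panel; compounds tested at 30 μM in duplicate.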

[2] = Induction of necrosis in neonatal rat ventricular cardiomyocytes assessed as release of adenylate kinase at 50 uM measured after 24 hrs by bioluminescence assay; assay type: cell-based; details: cardiac muscle cell
Summary of the method: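 Neonatal rat cardiomyocytes treated 24 h at 50 μM; adenylate kinase released into medium measured by ToxiLight bioluminescence on a luminometer; relative to vehicle, mean ± SD, n = 3.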

[3] = Stability of compound in DMSO assessed as formation of N-[4-(Ethylamino)phenyl]-5-methyl-3-phenylisoxazole-4-carboxamide at 3 to 5 uM at room temperature measured after 6 months by HPLC/MS method; assay type: physicochemical; details: 4383 h
[4] = Drug metabolism in embryoid body differentiation medium assessed as formation of N-[4-(Ethylamino)phenyl]-5-methyl-3-phenylisoxazole-4-carboxamide at 3 to 5 uM measured after 10 days by HPLC/MS method; assay type: physicochemical; details: 240 h
Summary of the method: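 Mouse embryonic stem cells exposed 5 and 10 days to 3 or 5 μM, with DMSO and EB differentiation medium blanks. Medium extracted with chloroform; cells pelleted, saline-washed twice, sonicated in chloroform. UPLC-ESI(+)-QTOF/MS, BEH C18, 0.1% formic acid water/acetonitrile gradient 7–80% B over 5 min, 0.6 mL/min, 40 °C.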

GATA4/NKX2-5 = GATA4/NKX2-5 (Mus musculus, UniProt P42582+Q08369); assay: (§2) Inhibition of mouse GATA4/NKX2-5 transcriptional synergy expressed in African green monkey COS-1 cells measured after 30 hrs by dual luciferase reporter gene assay; assay type: cell-based
GATA4/NKX2-5, sequence (Q08369 whole entry): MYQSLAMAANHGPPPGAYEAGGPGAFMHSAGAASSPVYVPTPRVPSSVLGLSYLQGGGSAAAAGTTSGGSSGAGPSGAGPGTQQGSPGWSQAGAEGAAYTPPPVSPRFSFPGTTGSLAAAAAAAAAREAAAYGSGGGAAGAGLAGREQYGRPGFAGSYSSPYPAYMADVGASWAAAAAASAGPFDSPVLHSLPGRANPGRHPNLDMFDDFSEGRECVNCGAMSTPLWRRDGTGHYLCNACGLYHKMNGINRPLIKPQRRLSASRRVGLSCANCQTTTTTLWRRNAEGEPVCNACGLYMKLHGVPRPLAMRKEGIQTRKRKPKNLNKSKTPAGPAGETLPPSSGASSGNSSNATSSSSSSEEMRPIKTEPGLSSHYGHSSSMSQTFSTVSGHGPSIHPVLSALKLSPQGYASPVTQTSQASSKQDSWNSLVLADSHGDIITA
GATA4/NKX2-5, sequence (P42582 whole entry): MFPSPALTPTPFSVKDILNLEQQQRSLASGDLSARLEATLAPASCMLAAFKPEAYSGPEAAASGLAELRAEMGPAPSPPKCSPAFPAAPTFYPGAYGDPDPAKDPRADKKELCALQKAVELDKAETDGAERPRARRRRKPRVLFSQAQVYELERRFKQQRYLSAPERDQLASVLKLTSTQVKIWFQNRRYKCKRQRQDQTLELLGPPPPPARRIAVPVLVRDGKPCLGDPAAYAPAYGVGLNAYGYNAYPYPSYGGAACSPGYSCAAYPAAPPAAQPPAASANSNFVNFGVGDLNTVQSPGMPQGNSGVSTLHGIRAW
Summary of the method: (§3)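 COS-1 cells co-transfected (Fugene 6, DNA:reagent 1:3) with p3xNKE-luc, Renilla pRL-TKd238 control, and pMT2-GATA4, pMT2-NKX2-5, both, or empty pMT2; DNA balanced with pMT2. Compounds added 6 h post-transfection in 0.1% DMSO, medium renewed at 24 h, lysis at 30 h. Dual-luciferase read-out, firefly/Renilla normalized to vehicle; duplicate wells.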

[5] = target: GATA4/NKX2-5 (Mus musculus) (UniProt Q08369+P42582); assay: as §2; assay type: cell-based; summary of the method: as §3
[6] = target: Mitogen-activated protein kinase 1 (Homo sapiens) (UniProt P28482); assay: Inhibition of human ERK2 at 30 uM; summary of the method: as §1
Mitogen-activated protein kinase 1 (Homo sapiens), sequence (P28482 whole entry): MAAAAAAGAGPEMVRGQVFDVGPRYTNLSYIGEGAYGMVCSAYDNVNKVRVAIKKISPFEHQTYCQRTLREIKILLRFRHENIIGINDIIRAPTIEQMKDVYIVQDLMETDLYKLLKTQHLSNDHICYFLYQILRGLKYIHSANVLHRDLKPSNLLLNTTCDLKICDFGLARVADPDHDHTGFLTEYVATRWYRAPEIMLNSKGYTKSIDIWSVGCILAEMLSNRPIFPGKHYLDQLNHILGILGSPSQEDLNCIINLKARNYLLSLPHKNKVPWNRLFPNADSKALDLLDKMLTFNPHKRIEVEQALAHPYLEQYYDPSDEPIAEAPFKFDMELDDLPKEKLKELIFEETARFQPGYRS

[7] = target: Hydroxycarboxylic acid receptor 2 (Homo sapiens) (UniProt Q8TDS4); assay: Antagonist activity at human GPR109A expressed in rat Chem-4 cells assessed as inhibition of calcium flux at 10 uM by fluorescence assay; assay type: functional, cell-based
Hydroxycarboxylic acid receptor 2 (Homo sapiens), sequence (Q8TDS4 whole entry): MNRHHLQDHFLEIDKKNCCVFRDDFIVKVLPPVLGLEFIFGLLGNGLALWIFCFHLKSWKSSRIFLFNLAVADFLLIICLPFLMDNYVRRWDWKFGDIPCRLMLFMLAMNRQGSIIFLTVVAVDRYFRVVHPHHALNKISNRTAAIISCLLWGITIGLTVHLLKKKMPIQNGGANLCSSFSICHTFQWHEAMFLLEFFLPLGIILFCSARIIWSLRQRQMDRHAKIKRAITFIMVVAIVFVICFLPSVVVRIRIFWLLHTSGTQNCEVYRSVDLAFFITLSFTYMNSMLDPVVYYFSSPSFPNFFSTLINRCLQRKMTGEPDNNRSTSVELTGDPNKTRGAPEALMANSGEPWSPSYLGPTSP
Summary of the method: (§4)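 GPCR profiling panel of cell-based functional assays covering 165 GPCRs; agonist mode tested at 12.5 μM and antagonist mode at 10 μM, in duplicate.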

[8] = target: Transcription factor GATA-4 (Mus musculus) (UniProt Q08369); assay: Inhibition of mouse GATA4-driven transactivation of luciferase reporter construct containing BNP minimal promoter with tandem GATA-site on -90 bp expressed in African green monkey COS-1 cells after 30 hrs by luminometer; assay type: cell-based
Transcription factor GATA-4 (Mus musculus), sequence (Q08369 whole entry): as the sequence (Q08369 whole entry) above
Summary of the method: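 COS-1 cells co-transfected with firefly luciferase driven by BNP minimal or −90 bp BNP promoter, Renilla pRL-TKd238, and pMT2-GATA4 or empty pMT2. Compounds added 6 h post-transfection in 0.1% DMSO, refreshed with medium at 24 h; lysis at 30 h; dual-luciferase, firefly/Renilla normalized to vehicle; triplicate wells.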

[9] = target: GATA4/NKX2-5 (Rattus norvegicus) (UniProt P46152+O35767); assay: Inhibition of GATA4/NKX2-5 interaction in neonatal rat ventricular cardiomyocytes assessed as decrease in basal mRNA level of ANP at 10 uM after 24 hrs by real-time PCR analysis
Summary of the method: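 Neonatal rat ventricular myocytes (2–4-day-old Sprague-Dawley or Wistar), preplated, seeded on 6-well plates, moved to complete serum-free medium next day and cultured 24 h. Compounds (10–100 μM) added 1 h before 100 nM endothelin-1 or none; ANP and BNP mRNA quantified by RT-PCR at 24 h, normalized to 18S RNA, relative to vehicle; mean ± SD, n = 3–6.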

[10] = target: Growth hormone secretagogue receptor type 1 (Homo sapiens) (UniProt Q92847); assay: Antagonist activity at human GHS-R at 10 uM by ELISA; details: in the assay text read “by calcium flux assay” for “by ELISA”; summary of the method: as §4
Growth hormone secretagogue receptor type 1 (Homo sapiens), sequence (Q92847 whole entry): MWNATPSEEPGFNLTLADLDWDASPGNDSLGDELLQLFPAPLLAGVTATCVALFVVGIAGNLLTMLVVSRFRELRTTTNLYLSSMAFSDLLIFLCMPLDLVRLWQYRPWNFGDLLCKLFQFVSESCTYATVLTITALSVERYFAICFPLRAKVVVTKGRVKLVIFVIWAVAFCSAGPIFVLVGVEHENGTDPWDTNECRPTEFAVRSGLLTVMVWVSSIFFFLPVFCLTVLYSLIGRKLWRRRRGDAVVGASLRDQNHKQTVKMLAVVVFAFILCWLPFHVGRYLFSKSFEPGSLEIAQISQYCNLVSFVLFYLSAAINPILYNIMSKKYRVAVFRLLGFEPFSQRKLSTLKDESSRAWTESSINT

[11] = target: Homeobox protein Nkx-2.5 (Mus musculus) (UniProt P42582); assay: Inhibition of binding of mouse NKX2-5 to [32P]-double stranded oligonucleotide expressed in African green monkey COS-1 cells at 50 uM preincubated for 10 mins followed by [32P]-double stranded oligonucleotide addition measured after 20 mins by EMSA method; assay type: cell-based
Homeobox protein Nkx-2.5 (Mus musculus), sequence (P42582 whole entry): as the sequence (P42582 whole entry) above
Summary of the method: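 Nuclear extracts from COS-1 cells transfected with pMT2-GATA4 or pMT2-NKX2-5 (harvested 48 h) preincubated 10 min with 50 μM compound, then 20 min with 32P-labeled GATA4- or NKX2-5-site probe; native 5% PAGE, phosphorimager quantitation; antibody supershift controls; mean ± SD, n = 3–5.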

[12] = target: Mitogen-activated protein kinase 14 (Homo sapiens) (UniProt Q16539); assay: Inhibition of human p38alpha MAPK at 30 uM; summary of the method: as §1
Mitogen-activated protein kinase 14 (Homo sapiens), sequence (Q16539 whole entry): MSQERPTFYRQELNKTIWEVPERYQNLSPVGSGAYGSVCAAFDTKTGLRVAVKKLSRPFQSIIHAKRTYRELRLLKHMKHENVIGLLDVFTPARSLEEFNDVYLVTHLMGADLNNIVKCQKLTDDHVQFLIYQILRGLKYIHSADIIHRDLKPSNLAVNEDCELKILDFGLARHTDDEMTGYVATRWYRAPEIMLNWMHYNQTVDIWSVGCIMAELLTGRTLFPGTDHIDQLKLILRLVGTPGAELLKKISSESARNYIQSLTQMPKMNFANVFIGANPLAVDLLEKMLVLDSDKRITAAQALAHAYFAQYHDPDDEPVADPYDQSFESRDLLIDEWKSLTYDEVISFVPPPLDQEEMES

[13] = Induction of aggregation of compounds at 100 uM by nephalometric method
[14] = target: Cannabinoid receptor 2 (Homo sapiens) (UniProt P34972); assay: Agonist activity at human CB2 receptor expressed in rat hematopoietic Chem-4 cells assessed as induction of calcium flux at 12.5 uM by fluorescence assay; assay type: functional, cell-based; summary of the method: as §4
Cannabinoid receptor 2 (Homo sapiens), sequence (P34972 whole entry): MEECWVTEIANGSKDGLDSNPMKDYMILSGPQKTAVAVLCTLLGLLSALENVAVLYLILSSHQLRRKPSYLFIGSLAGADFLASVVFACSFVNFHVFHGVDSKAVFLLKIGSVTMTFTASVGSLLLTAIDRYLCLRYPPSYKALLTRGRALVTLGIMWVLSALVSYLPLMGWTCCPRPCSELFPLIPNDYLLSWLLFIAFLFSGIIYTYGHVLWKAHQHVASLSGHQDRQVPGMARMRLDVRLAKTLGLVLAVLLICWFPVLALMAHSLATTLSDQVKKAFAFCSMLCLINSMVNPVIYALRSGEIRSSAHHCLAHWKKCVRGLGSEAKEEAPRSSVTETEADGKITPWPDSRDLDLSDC

Vascular endothelial growth factor receptor 2 (Homo sapiens), sequence (P35968 whole entry): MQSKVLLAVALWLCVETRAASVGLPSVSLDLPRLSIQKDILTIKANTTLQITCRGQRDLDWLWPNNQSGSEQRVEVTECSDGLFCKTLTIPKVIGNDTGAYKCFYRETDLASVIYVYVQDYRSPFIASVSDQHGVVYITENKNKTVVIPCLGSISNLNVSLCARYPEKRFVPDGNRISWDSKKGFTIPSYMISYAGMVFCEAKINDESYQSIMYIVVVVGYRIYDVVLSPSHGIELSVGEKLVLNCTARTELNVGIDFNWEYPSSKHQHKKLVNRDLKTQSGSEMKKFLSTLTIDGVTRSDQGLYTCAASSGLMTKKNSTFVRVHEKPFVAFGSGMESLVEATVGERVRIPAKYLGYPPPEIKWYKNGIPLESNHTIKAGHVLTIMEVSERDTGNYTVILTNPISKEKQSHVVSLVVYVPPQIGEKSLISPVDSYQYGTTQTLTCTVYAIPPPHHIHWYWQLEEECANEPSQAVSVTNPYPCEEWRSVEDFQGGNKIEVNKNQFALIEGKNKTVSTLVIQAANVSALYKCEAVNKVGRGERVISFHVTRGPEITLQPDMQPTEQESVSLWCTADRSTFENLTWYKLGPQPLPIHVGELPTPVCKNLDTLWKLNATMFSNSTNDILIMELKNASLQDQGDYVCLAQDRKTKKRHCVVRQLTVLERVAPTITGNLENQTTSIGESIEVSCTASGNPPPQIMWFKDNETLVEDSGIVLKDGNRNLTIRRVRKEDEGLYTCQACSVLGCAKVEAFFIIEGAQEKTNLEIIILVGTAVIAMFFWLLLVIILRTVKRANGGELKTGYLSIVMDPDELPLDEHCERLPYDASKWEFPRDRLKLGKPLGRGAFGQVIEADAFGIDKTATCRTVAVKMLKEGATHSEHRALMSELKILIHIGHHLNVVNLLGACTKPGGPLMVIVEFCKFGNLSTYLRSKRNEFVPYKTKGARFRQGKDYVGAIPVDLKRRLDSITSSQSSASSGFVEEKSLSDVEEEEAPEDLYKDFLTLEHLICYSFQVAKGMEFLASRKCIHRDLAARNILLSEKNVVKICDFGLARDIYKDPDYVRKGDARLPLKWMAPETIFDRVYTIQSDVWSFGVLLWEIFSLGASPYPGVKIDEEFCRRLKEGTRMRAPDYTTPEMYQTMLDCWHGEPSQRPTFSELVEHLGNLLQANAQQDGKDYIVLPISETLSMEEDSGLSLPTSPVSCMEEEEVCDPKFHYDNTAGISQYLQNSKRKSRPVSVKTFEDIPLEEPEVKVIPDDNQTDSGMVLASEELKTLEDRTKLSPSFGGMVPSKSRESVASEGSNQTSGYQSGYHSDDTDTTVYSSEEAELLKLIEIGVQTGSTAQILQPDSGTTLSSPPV

In the case of `CCN(CC)c1ccc(NC(=O)c2c(-c3ccccc3)noc2C)cc1`, the inhibition [1] was 64%, the Activity [2] was “Non-Toxic” and the Stability [3] was “Stable”. The Drug metabolism [4] was “Metabolite_Detected”, the pIC50 (GATA4/NKX2-5) was 5.52 and the inhibition [5] was “Dose-dependent effect”. The inhibition [6] was “inactive”, the inhibition [7] was 58.5% and the inhibition [8] was “Active”. The inhibition [9] was 81%, the inhibition [10] was 65.2% and the inhibition [11] was “inactive”. The inhibition [12] was “inactive”, the Activity [13] was “Active” and the Activity [14] was “inactive”.
